A selection: hits, their analogues and other compounds. The true share with any hit is near 6.6%.
PostGolgi ctrl – yeast control strain growth, post-Golgi counter-screen | AID 738 | hit rate 5% among 98,000 | inhibition, % at 10 µM | efflux-deficient yeast background strain, growth absorbance A615, 16 h
E coli WT exp – blocks growth of wild type E. coli BW25113. OD600 absorbance. growth inhibition, % at 100 µM. hit rate 0.15% among 98,000;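 active = growth inhibition above about 50% at one test dose, limit read from the data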;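 note: growth measured after 20 h incubation at 37 °C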
tolC growth inh – E. coli tolC mutant growth inhibition. E. coli BW25113 tolC mutant growth, OD615. growth inhibition, % at 10 µM (by protocol). hit rate 2.2% among 65,000;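 active = growth inhibition at or above a cutoff equal to the mean over every tested compound plus 3 SD, cut at about 60% in these data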;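 note: growth measured after 20 h incubation at 37 °C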
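Doses: one dose of 10 µM final / Material: E. coli BW25113 ΔtolC::kan, tolC deletion mutant strain / Buffer or medium: LB with kanamycin 50 µg/mL / Evaluation: percent growth inhibition / Detection: optical density read at 615 nm / Incubation: 37 °C, 20 h exposure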
HER2 expr 66K – inhibitors of human Her2 kinase expression; P04626; SKBR-3 HER2 protein level, AlphaScreen, 18-24 h; hits give low values; HER2 level % of control, % at 10 µM; hit rate 0.69% among 65,000; AID 645;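 active = HER2 level under 5% of the carrier-only control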;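 note: 100% = DMSO carrier and 0% = 500 nM PU-H71 HSP90 inhibitor; lower value means stronger loss of Her2 protein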
Target sequence (P04626 whole entry, looked up): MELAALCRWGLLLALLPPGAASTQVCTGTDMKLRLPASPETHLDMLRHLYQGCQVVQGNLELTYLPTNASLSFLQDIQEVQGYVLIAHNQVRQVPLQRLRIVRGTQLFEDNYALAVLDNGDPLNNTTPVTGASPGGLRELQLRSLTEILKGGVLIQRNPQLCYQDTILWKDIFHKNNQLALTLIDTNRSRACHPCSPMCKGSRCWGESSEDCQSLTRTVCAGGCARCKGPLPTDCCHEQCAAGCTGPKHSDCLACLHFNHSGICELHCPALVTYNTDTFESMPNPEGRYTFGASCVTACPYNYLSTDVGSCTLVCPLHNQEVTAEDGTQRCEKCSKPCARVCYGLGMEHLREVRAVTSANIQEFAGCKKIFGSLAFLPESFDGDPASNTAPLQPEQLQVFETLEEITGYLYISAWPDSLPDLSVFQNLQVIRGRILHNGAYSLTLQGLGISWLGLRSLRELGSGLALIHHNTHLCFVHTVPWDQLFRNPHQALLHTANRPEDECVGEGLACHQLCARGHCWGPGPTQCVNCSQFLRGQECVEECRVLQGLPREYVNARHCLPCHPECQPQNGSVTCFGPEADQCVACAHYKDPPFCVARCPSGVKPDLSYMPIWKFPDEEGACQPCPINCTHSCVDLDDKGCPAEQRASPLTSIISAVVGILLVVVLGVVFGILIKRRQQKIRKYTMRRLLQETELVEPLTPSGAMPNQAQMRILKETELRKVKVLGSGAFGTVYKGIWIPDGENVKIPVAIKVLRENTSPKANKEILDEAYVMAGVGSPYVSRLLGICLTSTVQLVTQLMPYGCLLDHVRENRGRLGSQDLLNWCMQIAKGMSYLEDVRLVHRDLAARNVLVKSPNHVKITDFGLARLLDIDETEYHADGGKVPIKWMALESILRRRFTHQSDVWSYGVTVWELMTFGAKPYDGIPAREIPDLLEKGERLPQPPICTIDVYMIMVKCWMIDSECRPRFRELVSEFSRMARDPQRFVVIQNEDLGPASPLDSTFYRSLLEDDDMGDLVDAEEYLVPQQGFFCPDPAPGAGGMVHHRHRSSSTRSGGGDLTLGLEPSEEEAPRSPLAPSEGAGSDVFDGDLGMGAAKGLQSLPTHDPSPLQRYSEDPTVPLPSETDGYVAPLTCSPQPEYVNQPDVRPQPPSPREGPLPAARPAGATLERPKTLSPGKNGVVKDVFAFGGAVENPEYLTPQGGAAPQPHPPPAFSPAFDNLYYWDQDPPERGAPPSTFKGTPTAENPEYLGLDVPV
PostGolgi yeast – growth inhibition of a yeast mutant, post-Golgi transport screen | hit rate 0.9% among 98,000 | post-Golgi transport phenotypic cell assay | inhibition, % at 10 µM;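 note: yeast cells grown in 1536-well plates; yeast grown about 18 h at 30C before absorbance read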
An asterisk follows results filed as active; x = not tested or not shown. Cut-off read from the data, not from the text of the source, unless noted: active = inhibition above about 30%; inactive = the rest.

SMILES	PostGolgi ctrl	E coli WT exp	tolC growth inh	HER2 expr 66K	PostGolgi yeast
CC1CC(C)CN(c2nc3c(c(=O)n(C)c(=O)n3C)n2CCSc2nc3ccccc3o2)C1 (configuration not stated)	x	x	-6.3	103.8	x
CCOc1ccccc1NC(=O)C1=C(C)NC(=O)NC1c1cccc(OC)c1OC (configuration not stated)	16.5	1.0	-2.1	93.1	-4.5
O=C(c1ccc(Cl)s1)N1CCN(c2ccccc2)CC1	1.4	-6.0	13.6	113.7	2.1
O=C(CCCc1ccccc1)Nc1cccc2c1CCCC2	36.8*	2.0	x	x	-1.0
O=C(CCCC(=O)N(CC(=O)NC1CCCC1)C1CCCC1)Nc1ccccn1	33.9*	-3.0	-14.9	47.6	-0.2
C=C(C)COc1ccc(-c2[nH]ncc2Oc2cccc(OC)c2)c(O)c1	30.4*	13.0	100.0*	52.2	16.1
CCOCCCNC(=O)C(c1ccc(Cl)cc1)N1CCN(c2ccccc2)CC1 (configuration not stated)	30.6*	-5.0	2.5	110.4	4.9
C(=N\c1ncnc2sccc12)/NOCc1ccccc1	65.8*	-6.0	x	x	21.8
Cc1c(C)[n+](=O)c(-c2ccc(F)cc2)c(C)n1[O-]	5.7	-1.0	1.0	71.1	-0.8
COc1ccccc1N1Cc2ccccc2C1	24.2	3.0	x	x	4.8
CCOC(=O)c1nnc(-c2cccs2)nc1Oc1ccc(Cl)cc1	47.1*	-16.0	x	x	21.8
Cc1ccc(NC(=O)N(Cc2ccc3c(c2)OCO3)Cc2cc3cc4c(cc3[nH]c2=O)OCCO4)cc1	55.9*	-8.0	12.7	81.8	24.2
O=C(NCCc1ccncc1)C12CC3CC(CC(C3)C1)C2	-4.2	2.0	x	x	8.5
COc1cccc(CSc2nnc(-c3ccco3)n2C)c1	3.2	-5.0	-11.4	121.2	5.5
Cc1ccc(NC(=O)CN2C(=O)S/C(=C\c3cccn3C)C2=O)cc1	-1.7	-4.0	x	x	-4.7
CSc1cccc(NC(=O)Nc2ccccc2)c1	47.8*	2.0	39.5	80.6	-3.9
COc1ccc(C(=O)N2CCCc3ccccc32)cc1	-3.2	6.0	3.2	118.2	-8.2
Cc1ccc(OCC(O)CN2CCN(Cc3ccc4c(c3)OCO4)CC2)c(C)c1 (configuration not stated)	29.9	-6.0	9.0	98.3	100.5*
CCCN(CCC)CCCNC(=O)c1cc2cc3ccc(OC)cc3nc2o1	40.1*	-3.0	-2.4	91.3	4.6
CCOc1cc(C(=O)Nc2cccc3ncccc23)cc(OCC)c1OCC	0.6	4.0	x	x	19.5
Cc1cccc(N2CCN(C(=O)c3c(C)nn(Cc4ccccc4Cl)c3C)CC2)c1C	37.6*	-18.0	x	x	-3.5
Cc1ncc(CSc2nnnn2-c2ccccc2)c(N)n1	31.7*	12.0	18.1	117.6	-3.4
COc1ccccc1-c1cc(C(=O)N/N=C/c2sccc2C)c2ccccc2n1	47.8*	-18.0	x	x	0.5
COC(=O)NCC(c1cccnc1)N1CCOCC1 (configuration not stated)	-10.9	-6.0	-9.3	108.7	7.9
N#Cc1c(-c2ccccc2)cc(-c2ccccc2)nc1SCc1nnc(-c2ccccc2)o1	20.0	-13.0	x	x	-4.3
SMILES	PostGolgi ctrl	E coli WT exp	tolC growth inh	HER2 expr 66K	PostGolgi yeast
CSCCC(C(=O)Nc1ccc2c(c1)OCO2)N1C(=O)c2ccccc2C1=O (configuration not stated)	3.7	8.0	-0.6	103.3	-2.7
c1nc(NCC2(N3CCOCC3)CCCCC2)c2ccsc2n1	-3.2	-5.0	-3.7	84.0	-5.2
CC1CC(C)CN(CCOc2ccc(Cl)cc2Cl)C1 (configuration not stated)	29.4	40.0	x	x	89.4*
COC(=O)c1ccccc1NC(=O)c1cccc(COc2ccccc2Cl)c1	0.3	-9.0	x	x	2.2
COc1ccc(C(=O)CSc2nnc(CNc3nc(-c4ccccc4)cs3)n2C)cc1	22.4	-6.0	1.4	70.9	-1.4
CCC(=O)N(Cc1cc2c(C)ccc(C)c2[nH]c1=O)C1CCCCC1	30.8*	12.0	23.4	75.9	-7.7
CCOC(=O)N1CCN(c2nc(N(c3ccccc3)c3ccccc3)nc(-n3ccnc3)n2)CC1	x	x	66.3*	111.3	x
CCOC(=O)C1=C(CSc2nc(-c3ccccc3)ccc2C#N)OC(N)=C(C#N)C1c1ccc(OC)cc1 (configuration not stated)	8.2	-17.0	x	x	-9.7

Assay outcomes as filed in PubChem BioAssay.
